# Assay results taken from ChEMBL document CHEMBL2380267, “Structural optimization, biological evaluation, and application of peptidomimetic prostate specific antigen inhibitors” (J Med Chem, 2013).
# Activity calls are given as the source filed them. The rule behind the calls is not given here. Non-standard residues stand in square brackets, D forms with d. Residues, ends and D or L forms follow the SMILES beside them. *: point of attachment. X4 = CC1(C)[C@@H]2C[C@H]1[C@]1(C)OB([C@@H](CCCBr)N*)O[C@@H]1C2; dboroNva(5-Br) = OB(O)[C@@H](CCCBr)N*; dboroPhe = OB(O)[C@@H](Cc1ccccc1)N*; Benzoyl(4-I) = O=C(c1ccc(I)cc1)*; X2 = CC(C)C[C@@H](N*)B(O)O; Nle = CCCC[C@H](N)C(=O)O; Cbz = O=C(OCc1ccccc1)*; Ahx = NCCCCCC(=O)O
# Key:
# Mus musculus [1] = test: Biodistribution in tumor of nude mouse xenografted with human LNCAP cells expressing PSA at 230 to 580 uCi after 3 to 4 hrs by gamma counting analysis; type: ADME, organism-based, Neoplasm; conditions: in vivo
# Outline: (§1)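 Single mice sacrificed at 2, 4 and 6 h (or 2 and 4 h). Liver, kidney, heart, brain, muscle and tumor weighed and gamma-counted. Counts corrected for background and decay; %ID/g calculated against 0.01 mL of dosing solution.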
# Kidney = test: Biodistribution in nude mouse kidney xenografted with human LNCAP cells expressing PSA at 230 to 580 uCi after 2 hrs by gamma counting analysis; type: ADME, organism-based; conditions: in vivo; outline: as §1
# Liver = test: Biodistribution in nude mouse liver xenografted with human LNCAP cells expressing PSA at 230 to 580 uCi after 2 hrs by gamma counting analysis; type: ADME, organism-based; conditions: in vivo; outline: as §1
# [2] = Half life in ip dosed mouse; type: ADME, organism-based; conditions: in vivo
# Outline: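 Four animals sacrificed per time point; plasma counts per second normalised to starting counts.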
# [3] = Selectivity ratio of Ki for bovine pancreas chymotrypsin to Ki for human seminal fluid PSA
# [4] = Inhibition of bovine pancreas chymotrypsin using Suc-AAPF-AMC as substrate measured for 30 mins by fluorescence assay; parameters: species or system Bos taurus
# Outline: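 Inhibitor added from DMSO stock; substrate added last and AMC fluorescence read immediately. Ki = 1/slope × 1/(1+[S]/Km), from V0/Vi−1 plotted against [I].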
# [5] = biological target: T1, Prostate-specific antigen (Homo sapiens, UniProt P07288); test: Inhibition of PSA (unknown origin)
# T1 sequence (P07288 whole entry): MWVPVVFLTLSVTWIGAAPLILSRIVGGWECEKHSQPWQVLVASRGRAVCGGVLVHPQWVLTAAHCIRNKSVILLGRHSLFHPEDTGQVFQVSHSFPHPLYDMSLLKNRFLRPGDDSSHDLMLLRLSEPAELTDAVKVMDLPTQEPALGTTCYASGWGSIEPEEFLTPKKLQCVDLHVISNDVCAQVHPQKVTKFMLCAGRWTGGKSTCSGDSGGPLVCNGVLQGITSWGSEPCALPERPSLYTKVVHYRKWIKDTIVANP
# [6] = biological target: T1, Prostate-specific antigen; test: Inhibition of PSA (unknown origin) using Mu-SRKSQQY-AMC as substrate by fluorescence assay
# Outline: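 Inhibitor added from DMSO stock. AMC fluorescence (ex 370, em 465 nm) followed over 30 min in triplicate. Ki = 1/slope × 1/(1+[S]/Km), from V0/Vi−1 plotted against [I].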
# [7] = Selectivity ratio of Ki for human seminal fluid PSA to Ki for bovine pancreas chymotrypsin
# LNCaP [8] = test: Antitumor activity against human LNCAP cells expressing PSA xenografted in nude mouse assessed as tumor incident at 10 mg/kg, iv qd administered 5 days/week for 3 weeks measured after 3 weeks; type: functional, organism-based; parameters: dose 10 mg/kg
# Outline: (§2)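 Nude male mice (n = 10 per group) carrying subcutaneous PSA-producing LNCaP xenografts. Dosed 10 mg/kg iv once daily for three cycles of five consecutive days, compound in sterile saline; controls untreated. Tumor measured by caliper, volume = L × W × H × […]. Tumor size and body weight recorded twice per week.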
# Mus musculus [9] = test: Inhibition of free PSA level in nude mouse serum xenografted with human LNCAP cells at 10 mg/kg, iv qd administered 5 days/week for 3 weeks measured 24 hrs post last dose by ELISA relative to control; type: functional
# Outline: (§3)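 LNCaP xenograft-bearing nude mice dosed 10 mg/kg iv (sterile saline) once daily, five consecutive days/week for three courses; controls untreated. Serum free and total PSA measured by ELISA 24 h after the last dose, also expressed per g tumor.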
# Mus musculus [10] = test: Inhibition of total PSA level in nude mouse serum xenografted with human LNCAP cells at 10 mg/kg, iv qd administered 5 days/week for 3 weeks measured 24 hrs post last dose by ELISA relative to control; type: functional; outline: as §3
# Mus musculus [11] = test: Toxicity in nude mouse xenografted with human LNCAP cells expressing PSA assessed as body weight loss at 10 mg/kg, iv qd measured 5 days/week for 3 weeks; type: organism-based; parameters: dose 10 mg/kg, route intravenous; conditions: in vivo; outline: as §2
# LNCaP [12] = test: Antitumor activity against human LNCAP cells expressing PSA xenografted in nude mouse assessed as delay in tumor growth at 10 mg/kg, iv qd administered 5 days/week for 3 weeks measured after 2 weeks; type: functional, organism-based; parameters: dose 10 mg/kg; outline: as §2
Ratio Ki [3],Ki [4] [nM],SMILES,further results
,,CCCC[C@H](NC(=O)[C@H](CCC(N)=O)NC(=O)[C@H](CO)NC(=O)[C@H](Cc1ccccc1)NC(=O)CCCCCNC(=O)c1ccc([125I])cc1)C(=O)N[C@H](CCCBr)B1O[C@@H]2C[C@H]3C[C@H](C3(C)C)[C@]2(C)O1,Drug uptake (Mus musculus [1]): Active; Drug uptake (Kidney): Active; Drug uptake (Liver): Active
,,CCCC[C@H](NC(=O)[C@H](CCC(N)=O)NC(=O)[C@H](CO)NC(=O)[C@H](Cc1ccccc1)NC(=O)CCCCCNC(=O)c1ccc([125I])cc1)C(=O)N[C@H](CCCBr)B(O)O,Drug uptake (Mus musculus [1]): Active; Drug uptake (Kidney): Active; Drug uptake (Liver): Active
,,CCCC[C@H](NC(=O)[C@H](CCC(N)=O)NC(=O)[C@H](CO)NC(=O)C[C@H](Cc1ccc2ccccc2c1)NC(=O)CCCCCNC(=O)c1ccc([125I])cc1)C(=O)N[C@H](Cc1ccccc1)B(O)O,Drug uptake (Mus musculus [1]): Active; Drug uptake (Kidney): Active; Drug uptake (Liver): Active; half-life [2]: 2.7 h
,,CCCC[C@H](NC(=O)[C@H](CCC(N)=O)NC(=O)[C@H](CO)NC(=O)[C@H](CO)NC(=O)CCCCCNC(=O)c1ccc([125I])cc1)C(=O)N[C@H](CCCBr)B(O)O,half-life [2]: 0.2 h
4.94,506,CCCC[C@H](NC(=O)[C@H](CCC(N)=O)NC(=O)[C@H](CO)NC(=O)C[C@H](Cc1ccc2ccccc2c1)NC(=O)CCCCCN)C(=O)N[C@H](CCCBr)B(O)O,
0.03,7.21,CCCC[C@H](NC(=O)[C@H](CCC(N)=O)NC(=O)[C@H](CO)NC(=O)C[C@H](Cc1ccc2ccccc2c1)NC(=O)CCCCCN)C(=O)N[C@H](Cc1ccccc1)B(O)O,
0.83,251,CCCC[C@H](NC(=O)[C@H](CCC(N)=O)NC(=O)[C@H](CO)NC(=O)CCCCCN)C(=O)N[C@H](CCCBr)B(O)O,
0.17,3.77,CCCC[C@H](NC(=O)[C@H](CCC(N)=O)NC(=O)[C@H](CO)NC(=O)CCCCCN)C(=O)N[C@H](Cc1ccccc1)B(O)O,
,,O=C(OCc1ccccc1)c1cccc(CC(=O)N2C(=O)[C@@H](Cc3ccc(O)cc3)[C@H]2C(=O)OCc2ccccc2)c1,IC50 [5]: 226 nM
0.11,18.1,CCCC[C@H](NC(=O)[C@H](CCCCN)NC(=O)[C@H](CO)NC(=O)[C@H](CO)NC(=O)OCc1ccccc1)C(=O)N[C@H](Cc1ccccc1)B(O)O (Cbz-SSK[Nle]-dboroPhe),
8.13,197,CCCC[C@H](NC(=O)[C@H](CCCCN)NC(=O)[C@H](CO)NC(=O)[C@H](CO)NC(=O)OCc1ccccc1)C(=O)N[C@H](CCCBr)B(O)O (Cbz-SSK[Nle]-{dboroNva(5-Br)}),
,,CC(C)C[C@H](NC(=O)[C@H](CCCCN)NC(=O)[C@H](CO)NC(=O)[C@@H](N)CO)C(=O)N[C@H](C=O)CCC(N)=O (H-SSKLQ-aldehyde),Ki [6]: 45000 nM
0.12,36.2,CCCC[C@H](NC(=O)[C@H](CCC(N)=O)NC(=O)[C@H](CO)NC(=O)[C@H](C)NC(=O)CCCCCN)C(=O)N[C@H](Cc1ccccc1)B(O)O (H-[Ahx]ASQ[Nle]-dboroPhe),
3.18,166,CCCC[C@H](NC(=O)[C@H](CCC(N)=O)NC(=O)[C@H](CO)NC(=O)[C@H](C)NC(=O)CCCCCN)C(=O)N[C@H](CCCBr)B(O)O (H-[Ahx]ASQ[Nle]-{dboroNva(5-Br)}),
6.77,496,CCCC[C@H](NC(=O)[C@H](CCC(N)=O)NC(=O)[C@H](CO)NC(=O)[C@H](Cc1ccccc1)NC(=O)CCCCCN)C(=O)N[C@H](CCCBr)B1O[C@@H]2C[C@H]3C[C@H](C3(C)C)[C@]2(C)O1 (H-[Ahx]FSQ[Nle]-X4),
0.002,0.135,CCCC[C@H](NC(=O)[C@H](CCC(N)=O)NC(=O)[C@H](CO)NC(=O)[C@H](Cc1ccccc1)NC(=O)CCCCCN)C(=O)N[C@H](Cc1ccccc1)B(O)O (H-[Ahx]FSQ[Nle]-dboroPhe),Ratio Ki [7]: 450
8.03,581,CCCC[C@H](NC(=O)[C@H](CCC(N)=O)NC(=O)[C@H](CO)NC(=O)[C@H](Cc1ccccc1)NC(=O)CCCCCN)C(=O)N[C@H](CCCBr)B(O)O (H-[Ahx]FSQ[Nle]-{dboroNva(5-Br)}),Activity (LNCaP [8]): inactive; inhibition in vivo at 10 mg/kg (Mus musculus [9]): 23%; inhibition in vivo at 10 mg/kg (Mus musculus [10]): 40%; Activity (Mus musculus [11]): Non-toxic; Activity (LNCaP [12]): Active
3.2,138,CCCC[C@H](NC(=O)[C@H](CCC(N)=O)NC(=O)[C@H](CO)NC(=O)[C@H](CO)NC(=O)CCCCCN)C(=O)N[C@H](CC(C)C)B(O)O (H-[Ahx]SSQ[Nle]-X2),
10.1,653,CCCC[C@H](NC(=O)[C@H](CCC(N)=O)NC(=O)[C@H](CO)NC(=O)[C@H](Cc1ccccc1)NC(=O)CCCCCNC(=O)c1ccc(I)cc1)C(=O)N[C@H](CCCBr)B(O)O ({Benzoyl(4-I)-Ahx}-FSQ[Nle]-{dboroNva(5-Br)}),
